This sample holds only a part of the variants without activity.
B1: tRNA (parent)
chain: GUUCCGUUGGCGUAAUGGUAACGCGUCUCCCUCCUAAGGAGAAGACUGCGGGUUCGAGUCCCGUACGGAACG

Variants of: B1
Test: yeast fitness relative to wild type (ratio to wild type); higher = fitter; tRNA-Arg(CCU), competitive growth, 37 C, YPD
Summary of the method: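 Variants of the tRNA-Arg(CCU) gene, chemically synthesised with a 3% per-site mutation rate at 69 sites, were placed at the native genomic locus in Saccharomyces cerevisiae. The pooled strains were competed in YPD at 37°C for 24 hours in six parallel replicates. Gene amplicons from the start population and from each end population were read by 100-nucleotide paired-end sequencing. Darwinian fitness relative to wild type came from changes in genotype frequencies; genotypes needed ≥ 100 starting reads, and estimates < 0.5 were set to 0.5.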

First: GUUCCGUUGGCGUAAUGGUAACGCGUCUCCCUCCUAACGAGAAGACUGUGGGUUCGAGUCCUGUACGGUACG [G38C C49U C62U A69U]
Second: GUUCCGUUGGCGUAAUGGUAACGCGUCUCCCUCCUAACGAGAAGACUGGCGGUUCGAGUCUCGUACGGAACG [G38C C49G G50C C61U]
The yeast fitness of the first is higher: 0.819 for the first, 0.555 for the second.

First: GUUCCGUUGGCGUAAUGGUAACGCGUCUCCCUCCUAACGACAAGACUGCGGGUUCGAGUCCCGUACGGAACG [G38C G41C]
Second: GUUCCGUUGGCGUAAUGGUAACGCGUCUCCCUCCUAACGAGAAGACUGCGGGUUCGACUCCCGUACGGUACG [G38C G58C A69U]
The yeast fitness of the first is lower: 0.614 for the first, 0.714 for the second.

Going from GUUCCGUUGGCGUAAUGGUAACGCGUCUCCCUCCUAACGAGAAGGCUGCGGGUUCGAGUCCCGUACGGACCG [G38C A45G A70C] to GUUCCGUUGGCGUAAUGGUAACGCGUCUCCCUCCUAACGACAAGACUGCGGGUUCGAGUCCCGUACGGACCG [G38C G41C A70C], the yeast fitness rises from 0.548 to 0.553.

Going from GUUCCGUUGGCGUAAUGGUAACGCGUCUCCCUCCUAACGAGAAGACUGCGGGUUCGAGUCCCGUAAGGAACG [G38C C66A] to GUUCCGUUGGCGUAAUGGUAACGCGUCUCCCUCCUAACGAGAAGACUGCGGGUUCGAGUCCCGUAUGGAACG [G38C C66U], the yeast fitness rises from 0.561 to 0.664.

Compared with GUUCCGUUGGCGUAAUGGUAACGCGUCUCCCUCCUAACGAGAAGACUGCGGGUUCAAAUCCCGUACGGAACG [G38C G56A G58A], GUUCCGUUGGCGUAAUGGUAACGCGUCUCCCUCCUAACGACAAGACUGCGGGUUCGAGUCCCGUGCGGAACG [G38C G41C A65G] is lower in yeast fitness: 0.609 for the first, 0.597 for the second.

Going from GUUCCGUUGGCGUAAUGGUAACGCGUCUCCCUCCUAACGAGAAGACUGCGGGUUCAAGUCCCGUACGGAACG [G38C G56A] to GUUCCGUUGGCGUAAUGGUAACGCGUCUCCCUCCUAACGAGAAGACUGCGGGUUCGACUCCCGUACGGAACG [G38C G58C], the yeast fitness rises from 0.789 to 0.937.

First: GUUCCGUUGGCGUAAUGGUAACGCGUCUCCCUCCUAACGAGAAGACUGCGGGUUCGAAUCCCGUACGGAACG [G38C G58A]
Second: GUUCCGUUGGCGUAAUGGUAACGCGUCUCCCUCCUAACGAGAAGACUGCGGGUUCGAGUCCCGAACGACACG [G38C U64A G68A A69C]
The yeast fitness of the first is higher: 0.756 for the first, at most 0.5 for the second.

First: GUUCCGUUGGCGUAAUGGUAACGCGUCUCCCUCCUAACGAGAAGACUGCGGGUUGGAGUCCCGUACAGAACG [G38C C55G G67A]
Second: GUUCCGUUGGCGUAAUGGUAACGCGUCUCCCUCCUAACGAGAAGACUGCGGGUUCGAGUCCCGUACGCAACG [G38C G68C]
The yeast fitness of the first is lower: at most 0.5 for the first, 0.819 for the second.

Going from GUUCCGUUGGCGUAAUGGUAACGCGUCUCCCUCCUAACGAGAAGACUGCGGGUUCGAGUCCCAUACGGAACG [G38C G63A] to GUUCCGUUGGCGUAAUGGUAACGCGUCUCCCUCCUAACGAGAAGACUGCGGGUUUGAGUCCCGUACGGAACG [G38C C55U], the yeast fitness falls from 0.674 to 0.545.

First: GUUCCGUUGGCGUAAUGGUAACGCGUCUCCCUCCUAACGAGAAGACUGCGGGUUGGAGUCCCGUACGGAACG [G38C C55G]
Second: GUUCCGUUGGCGUAAUGGUAACGCGUCUCCCUCCUAACGAAAAGACUGCGGGUUCGAGUCUCGUACGGAACG [G38C G41A C61U]
The yeast fitness of the first is higher: 0.617 for the first, 0.553 for the second.

Compared with GUUCCGUUGGCGUAAUGGUAACGCGUCUCCCUCCUAACGAGAAGACUGCGGCUUCGAGUCCCGUACGGAACG [G38C G52C], GUUCCGUUGGCGUAAUGGUAACGCGUCUCCCUCCUAACGAGAAGAAUGCGGGUUCGAGCCCCGUACGGAACG [G38C C46A U59C] is lower in yeast fitness: 0.502 for the first, at most 0.5 for the second.

First: GUUCCGUUGGCGUAAUGGUAACGCGUCUCCCUCCUAACGACAAGACUGCGGGUUUGAGUCCCGUACGGAACG [G38C G41C C55U]
Second: GUUCCGUUGGCGUAAUGGUAACGCGUCUCCCUCCUAACGAGAAGACUACGGGUUCCAGUCCCGUACGGAACG [G38C G48A G56C]
The yeast fitness of the first is lower: at most 0.5 for the first, 0.7 for the second.

Compared with GUUCCGUUGGCGUAAUGGUAACGCGUCUCCCUCCUAACGAGAAAACUGCGGGUUCGAGUCCCGUACGGAACG [G38C G44A], GUUCCGUUGGCGUAAUGGUAACGCGUCUCCCUCCUAACGAGAAGACUGCGGGUUCGAGUCACGUACGGAACG [G38C C61A] is lower in yeast fitness: 0.72 for the first, 0.608 for the second.

First: GUUCCGUUGGCGUAAUGGUAACGCGUCUCCCUCCUAACGAGAAGCCCGCGGGUUCGAGUCCCGUACGGAACG [G38C A45C U47C]
Second: GUUCCGUUGGCGUAAUGGUAACGCGUCUCCCUCCUAACGAGAAGACUGCAGGUUCGAGUCCCGUACGGAACG [G38C G50A]
The yeast fitness of the first is lower: at most 0.5 for the first, 0.734 for the second.

GUUCCGUUGGCGUAAUGGUAACGCGUCUCCCUCCUAACGAGAAGACUGCGGGUUCGAGUCACGUACAGAACG [G38C C61A G67A] and GUUCCGUUGGCGUAAUGGUAACGCGUCUCCCUCCUAACGAGAAGUCUGCGGGUUCGAGUCCCGUAUGGAACG [G38C A45U C66U] cannot be ordered by yeast fitness: at most 0.5 for the first, at most 0.5 for the second.

Going from GUUCCGUUGGCGUAAUGGUAACGCGUCUCCCUCCUAACCAGAAGACUGCGGGUGCGAGUCCCGUACGGAACG [G38C G39C U54G] to GUUCCGUUGGCGUAAUGGUAACGCGUCUCCCUCCUAACGAGAAGACUGCGGGUGCGAGUACCGUACGGAACG [G38C U54G C60A], the yeast fitness rises from 0.545 to 0.589.

Going from GUUCCGUUGGCGUAAUGGUAACGCGUCUCCCUCCUAACGAGAAGACUGCGGGUUCGAGUCCCGUCUGGAACG [G38C A65C C66U] to GUUCCGUUGGCGUAAUGGUAACGCGUCUCCCUCCUAACGAGAAGACUGCGGGUUCGAGUCCGGUACGGAACG [G38C C62G], the yeast fitness rises from at most 0.5 to 0.63.

First: GUUCCGUUGGCGUAAUGGUAACGCGUCUCCCUCCUAACGAGAAGACUGCGGGUUCGAGUCCAGUACGGAACG [G38C C62A]
Second: GUUCCGUUGGCGUAAUGGUAACGCGUCUCCCUCCUAACGACAAGACUGCGGGUUCGCGUCCCGUACGGAACG [G38C G41C A57C]
The yeast fitness of the first is higher: 0.624 for the first, 0.576 for the second.

GUUCCGUUGGCGUAAUGGUAACGCGUCUCCCUCCUAACGAGAAGACUGCGGGUUCGAGUCCCGUGCGGAACG [G38C A65G] gave a yeast fitness of 0.771.

Reference: the RNAGym collection of RNA variant scans (doi:10.1126/science.aae0568)
